From ChEMBL document CHEMBL2384906, “Biological activity, design, synthesis and structure activity relationship of some novel derivatives of curcumin containing sulfonamides” (Eur J Med Chem, 2013)
Activity calls are given as the source filed them.

Assays:
Bacillus cereus [1] = assay: Antimicrobial activity against Bacillus cereus MTCC 7350 after 24 hrs by broth micro serial dilution method; type: functional
Procedure, shortened: (§1)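 This was broth microdilution in autoclaved Mueller-Hinton broth. 150 µL of compound per well was serially diluted […], and 50 µL of test organism was added. Plates were incubated 24 h at 37 °C and optical density was read.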

Aspergillus flavus [2] = assay: Antifungal activity against Aspergillus flavus MTCC 1021 assessed as zone of inhibition at 40 uM after 48 hrs by disc diffusion method; type: functional; conditions: MTCC 1021, 48 h, read-out: IZ
Procedure, shortened: (§2)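 Spores from 4-day potato dextrose agar cultures, suspended in sterile water at 1.5 × 10⁵ CFU/mL. 0.2 mL was spread on potato dextrose agar. 5 mm filter-paper discs soaked with test compound were laid on the lawn. Incubation was 48 h at 28 °C, then the inhibition zone was measured in mm. Fluconazole was the positive control and acetone the negative control.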

Curvularia lunata [3] = assay: Antifungal activity against Curvularia lunata MTCC 581 assessed as zone of inhibition at 40 uM after 48 hrs by disc diffusion method; type: functional; conditions: MTCC 581, 48 h, read-out: IZ; procedure, shortened: as §2
Aspergillus niger [4] = assay: Antifungal activity against Aspergillus niger MTCC 1108 after 48 hrs; type: functional; conditions: MTCC 1108, 48 h
Aspergillus flavus [5] = assay: Antifungal activity against Aspergillus flavus MTCC 1021 assessed as zone of inhibition at 20 uM after 48 hrs by disc diffusion method; type: functional; procedure, shortened: as §2
Trichoderma viride [6] = assay: Antifungal activity against Trichoderma viride MTCC 1107 assessed as zone of inhibition at 20 uM after 48 hrs by disc diffusion method; type: functional; procedure, shortened: as §2
Aspergillus flavus [7] = assay: Antifungal activity against Aspergillus flavus MTCC 1021 after 48 hrs; type: functional; conditions: MTCC 1021, 48 h
Curvularia lunata [8] = assay: Antifungal activity against Curvularia lunata MTCC 581 assessed as zone of inhibition at 80 uM after 48 hrs by disc diffusion method; type: functional; conditions: MTCC 581, 48 h, read-out: IZ; procedure, shortened: as §2
Aspergillus niger [9] = assay: Antifungal activity against Aspergillus niger MTCC 1108 assessed as zone of inhibition at 20 uM after 48 hrs by disc diffusion method; type: functional; procedure, shortened: as §2
Curvularia lunata [10] = assay: Antifungal activity against Curvularia lunata MTCC 581 assessed as zone of inhibition at 20 uM after 48 hrs by disc diffusion method; type: functional; procedure, shortened: as §2
Trichoderma viride [11] = assay: Antifungal activity against Trichoderma viride MTCC 1107 after 48 hrs; type: functional; conditions: MTCC 1107, 48 h
HeLa = assay: Cytotoxicity against human HeLa cells after 24 hrs by MTT assay; type: functional, cell-based
Procedure, shortened: (§3)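 The MTT assay seeded 5 × 10⁴ cells per well and grew them 24 h in RPMI 1640 with compound at 2.5–200 µM. Medium without cells was the blank and adriamycin the positive control. MTT was added for 4 h at 37 °C, formazan was solubilised, and absorbance was read at 570 nm. IC50 is the concentration that cuts viability 50% against untreated cells.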

Staphylococcus aureus [12] = assay: Antimicrobial activity against Staphylococcus aureus ATCC 11632 assessed as diameter of inhibition zone at 80 uM after 24 hrs by Kirby -Baur disc diffusion method; type: functional
Procedure, shortened: (§4)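 Kirby-Bauer disc diffusion was used. Acetone stocks (160 µM) were serially doubled down to 80, 40 and 20 µM. 4 µL of each went onto 5 mm sterile paper discs, which were dried 30 min at 50 °C. Inoculum was 1.5 × 10⁸ CFU/mL diluted to 3 × 10² CFU/mL, and 50 µL was spread on Mueller-Hinton agar. After 24 h at 37 °C the inhibition-zone diameter was measured. Ciprofloxacin served as positive control.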

Aspergillus niger [13] = assay: Antifungal activity against Aspergillus niger MTCC 1108 assessed as zone of inhibition at 80 uM after 48 hrs by disc diffusion method; type: functional; conditions: MTCC 1108, 48 h, read-out: IZ; procedure, shortened: as §2
Escherichia coli [14] = assay: Antimicrobial activity against Escherichia coli ATCC 35218 assessed as diameter of inhibition zone at 80 uM after 24 hrs by Kirby -Baur disc diffusion method; type: functional; procedure, shortened: as §4
Salmonella typhi [15] = assay: Antimicrobial activity against Salmonella typhi ATCC 23564 assessed as diameter of inhibition zone at 80 uM after 24 hrs by Kirby -Baur disc diffusion method; type: functional
Escherichia coli [16] = assay: Antimicrobial activity against Escherichia coli ATCC 35218 after 24 hrs by broth micro serial dilution method; type: functional; conditions: ATCC 35218, 24 h; procedure, shortened: as §1
HepG2 = assay: Cytotoxicity against human HepG2 cells after 24 hrs by MTT assay; type: functional, cell-based; procedure, shortened: as §3
Trichoderma viride [17] = assay: Antifungal activity against Trichoderma viride MTCC 1107 assessed as zone of inhibition at 80 uM after 48 hrs by disc diffusion method; type: functional; conditions: MTCC 1107, 48 h, read-out: IZ; procedure, shortened: as §2
Curvularia lunata [18] = assay: Antifungal activity against Curvularia lunata MTCC 581 after 48 hrs; type: functional; conditions: MTCC 581, 48 h
Aspergillus flavus [19] = assay: Antifungal activity against Aspergillus flavus MTCC 1021 assessed as zone of inhibition at 80 uM after 48 hrs by disc diffusion method; type: functional; conditions: MTCC 1021, 48 h, read-out: IZ; procedure, shortened: as §2
Pseudomonas aeruginosa [20] = assay: Antimicrobial activity against Pseudomonas aeruginosa ATCC 15499 assessed as diameter of inhibition zone at 80 uM after 24 hrs by Kirby -Baur disc diffusion method; type: functional; procedure, shortened: as §4
QG-56 = assay: Cytotoxicity against human QG56 cells after 24 hrs by MTT assay; type: functional, cell-based; procedure, shortened: as §3
Bacillus cereus [21] = assay: Antimicrobial activity against Bacillus cereus MTCC 7350 assessed as diameter of inhibition zone at 80 uM after 24 hrs by Kirby -Baur disc diffusion method; type: functional; procedure, shortened: as §4
Mus musculus = assay: Antiinflammatory activity in mouse assessed as inhibition of carrageenan-induced increase in paw volume at 200 mg/kg administered 1 hr prior to carrageenan challenge measured after 3 hrs relative to control; type: functional
Procedure, shortened: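 Mice were fasted 2 h and placed in groups of five. Controls received saline i.p. Phenylbutazone was given at 100 mg/kg i.p., curcumin at 200 mg/kg i.p., and derivatives at 200 mg/kg. After 1 h, 0.1 mL of 1% carrageenan in saline was injected subplantar into the right hind paw. Paw volume was followed by plethysmometer for 3 h, and % inhibition was calculated as (Vc − Vt)/Vc × 100.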

Salmonella typhi [22] = assay: Antimicrobial activity against Salmonella typhi ATCC 23564 after 24 hrs by broth micro serial dilution method; type: functional
Pseudomonas aeruginosa [23] = assay: Antimicrobial activity against Pseudomonas aeruginosa ATCC 15499 after 24 hrs by broth micro serial dilution method; type: functional; conditions: ATCC 15499, 24 h; procedure, shortened: as §1
Staphylococcus aureus [24] = assay: Antimicrobial activity against Staphylococcus aureus ATCC 11632 after 24 hrs by broth micro serial dilution method; type: functional; procedure, shortened: as §1
Aspergillus niger [25] = assay: Antifungal activity against Aspergillus niger MTCC 1108 assessed as zone of inhibition at 40 uM after 48 hrs by disc diffusion method; type: functional; procedure, shortened: as §2
HCT-116 = assay: Cytotoxicity against human HCT116 cells after 24 hrs by MTT assay; type: functional, cell-based; procedure, shortened: as §3
Trichoderma viride [26] = assay: Antifungal activity against Trichoderma viride MTCC 1107 assessed as zone of inhibition at 40 uM after 48 hrs by disc diffusion method; type: functional; conditions: MTCC 1107, 48 h, read-out: IZ; procedure, shortened: as §2
Pseudomonas aeruginosa [27] = assay: Antimicrobial activity against Pseudomonas aeruginosa ATCC 15499 assessed as diameter of inhibition zone at 40 uM after 24 hrs by Kirby -Baur disc diffusion method; type: functional; procedure, shortened: as §4
Pseudomonas aeruginosa [28] = assay: Antimicrobial activity against Pseudomonas aeruginosa ATCC 15499 assessed as diameter of inhibition zone at 20 uM after 24 hrs by Kirby -Baur disc diffusion method; type: functional; procedure, shortened: as §4
Salmonella typhi [29] = assay: Antimicrobial activity against Salmonella typhi ATCC 23564 assessed as diameter of inhibition zone at 20 uM after 24 hrs by Kirby -Baur disc diffusion method; type: functional; conditions: Salmonella enterica subsp. enterica serovar Typhi
Escherichia coli [30] = assay: Antimicrobial activity against Escherichia coli ATCC 35218 assessed as diameter of inhibition zone at 20 uM after 24 hrs by Kirby -Baur disc diffusion method; type: functional; procedure, shortened: as §4
Salmonella typhi [31] = assay: Antimicrobial activity against Salmonella typhi ATCC 23564 assessed as diameter of inhibition zone at 40 uM after 24 hrs by Kirby -Baur disc diffusion method; type: functional, Salmonella enterica subsp. enterica serovar Typhi; conditions: Salmonella enterica, ATCC 23564, 24 h; read-out: DIZ
Escherichia coli [32] = assay: Antimicrobial activity against Escherichia coli ATCC 35218 assessed as diameter of inhibition zone at 40 uM after 24 hrs by Kirby -Baur disc diffusion method; type: functional; conditions: ATCC 35218, 24 h, read-out: DIZ; procedure, shortened: as §4
[33] = Salmonella enterica subsp. enterica serovar Typhi

COc1cc(/C=C/C(=O)C(/N=N/c2ccc(S(=O)(=O)Nc3ccccn3)cc2)=C(O)/C=C/c2ccc(O)c(OC)c2)ccc1O
40 µM: MIC (Aspergillus niger [4]) | MIC (Aspergillus flavus [7]) | MIC (Trichoderma viride [11]) | MIC (Curvularia lunata [18])
> 80 µM: MIC (Escherichia coli [16]) | MIC (Pseudomonas aeruginosa [23])
100 µM: IC50 (HeLa)
12 mm: zone of inhibition at 40 µM (Aspergillus flavus [2])
17 mm: zone of inhibition at 80 µM (Curvularia lunata [8]) | zone of inhibition at 80 µM (Trichoderma viride [17])
14 mm: zone of inhibition at 80 µM (Aspergillus niger [13])
9.6%: inhibition in vivo at 200 mg/kg (Mus musculus)
Not Active: IC50 (HepG2) | IC50 (QG-56) | IC50 (HCT-116)
9 mm: zone of inhibition at 20 µM (Aspergillus flavus [5]; MTCC 1021, 48 h, read-out: IZ) | zone of inhibition at 20 µM (Aspergillus niger [9]; MTCC 1108, 48 h, read-out: IZ)
10 mm: zone of inhibition at 20 µM (Trichoderma viride [6]; MTCC 1107, 48 h, read-out: IZ) | zone of inhibition at 20 µM (Curvularia lunata [10]; MTCC 581, 48 h, read-out: IZ)
13 mm: zone of inhibition at 40 µM (Curvularia lunata [3]) | zone of inhibition at 80 µM (Aspergillus flavus [19]) | zone of inhibition at 40 µM (Trichoderma viride [26])
11 mm: zone of inhibition at 40 µM (Aspergillus niger [25]; MTCC 1108, 48 h, read-out: IZ)
inactive: MIC (Bacillus cereus [1]) | diameter of the inhibition zone (DIZ) (Staphylococcus aureus [12]) | diameter of the inhibition zone (DIZ) (Escherichia coli [14]) | diameter of the inhibition zone (DIZ) (Salmonella typhi [15]; [33]) | diameter of the inhibition zone (DIZ) (Pseudomonas aeruginosa [20]) | diameter of the inhibition zone (DIZ) (Bacillus cereus [21]) | MIC (Salmonella typhi [22]; [33]) | MIC (Staphylococcus aureus [24])

COc1cc(/C=C/C(=O)C(/N=N/c2ccc(S(N)(=O)=O)cc2)=C(O)/C=C/c2ccc(O)c(OC)c2)ccc1O
> 80 µM: MIC (Aspergillus niger [4]) | MIC (Aspergillus flavus [7]) | MIC (Trichoderma viride [11]) | MIC (Escherichia coli [16]) | MIC (Curvularia lunata [18]) | MIC (Salmonella typhi [22]; Salmonella enterica, ATCC 23564, 24 h) | MIC (Pseudomonas aeruginosa [23])
10 mm: zone of inhibition at 40 µM (Curvularia lunata [3]) | zone of inhibition at 80 µM (Aspergillus niger [13]) | zone of inhibition at 40 µM (Trichoderma viride [26])
> 100 µM: IC50 (HeLa)
inactive: MIC (Bacillus cereus [1]) | diameter of the inhibition zone (DIZ) (Pseudomonas aeruginosa [27]) | diameter of the inhibition zone (DIZ) (Pseudomonas aeruginosa [28]) | inhibition zone (IZ) (Aspergillus flavus [5]) | inhibition zone (IZ) (Trichoderma viride [6]) | inhibition zone (IZ) (Aspergillus niger [9]) | inhibition zone (IZ) (Curvularia lunata [10]) | diameter of the inhibition zone (DIZ) (Salmonella typhi [29]) | diameter of the inhibition zone (DIZ) (Staphylococcus aureus [12]) | diameter of the inhibition zone (DIZ) (Escherichia coli [30]) | diameter of the inhibition zone (DIZ) (Bacillus cereus [21]) | MIC (Staphylococcus aureus [24]) | inhibition zone (IZ) (Aspergillus niger [25])
9 mm: zone of inhibition at 40 µM (Aspergillus flavus [2]) | zone of inhibition at 40 µM (Salmonella typhi [31]) | zone of inhibition at 80 µM (Pseudomonas aeruginosa [20]; ATCC 15499, 24 h, read-out: DIZ) | zone of inhibition at 40 µM (Escherichia coli [32])
11 mm: zone of inhibition at 80 µM (Curvularia lunata [8]) | zone of inhibition at 80 µM (Salmonella typhi [15]; Salmonella enterica, ATCC 23564, 24 h, read-out: DIZ) | zone of inhibition at 80 µM (Trichoderma viride [17]) | zone of inhibition at 80 µM (Aspergillus flavus [19])
12 mm: zone of inhibition at 80 µM (Escherichia coli [14]; ATCC 35218, 24 h, read-out: DIZ)
16.1%: inhibition in vivo at 200 mg/kg (Mus musculus)
Not Active: IC50 (HepG2) | IC50 (QG-56) | IC50 (HCT-116)
